Assay results: PMC6852655 (International Journal of Cancer, 2019)

What was measured:
PC-3 xenografts [1] = test: Dosimetry estimates; design: species or system BALB/c nu/nu mice; conditions: per 60 MBq treatment cycle (200 pmol)
Method in brief: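 Organ absorbed doses were estimated for a 100 pmol injection of the 177Lu-labelled test peptide. The estimate used time-course biodistribution data from PC-3-xenografted nude mice and a MOBY-phantom dosimetry model. Other peptide masses were scaled by the ratio of 1 hr uptake at 50–250 pmol to the 100 pmol 1 hr uptake; uptake versus mass was fitted with exponential curves. Doses were expressed per 60 MBq cycle.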

[2] = In vivo metabolic stability, mouse blood 5 min pi, without or with PA; design: species or system Swiss albino mice; conditions: peripheral mouse blood, HPLC; for Intact radiopeptide, 5 min pi (+ phosphoramidon): PA coinjected, n=2; for Intact radiopeptide, 5 min pi: radioligand alone, n=3
Method in brief: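 Healthy male Swiss albino mice (30 ± 5 g) were injected with the 177Lu-labelled test peptide alone (n = 3) or with coinjected phosphoramidon (n = 2). Blood was collected at 5 min pi and analysed by HPLC radiochromatography for the percentage of intact radioligand.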

PC-3 xenografts [3] = test: Experimental in vivo therapy; design: species or system BALB/c nu/nu mice
PC-3 xenografts [4] = test: Influence of injected peptide dose on biodistribution; assay type: in vivo, BALB/c nu/nu mice; conditions: 750 pmol in comparison to 50 pmol, 1 hr pi
Method in brief: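 PC-3-xenografted BALB/c nu/nu mice (17 ± 2 g; tumours 0.19 ± 0.06 g) were injected with 80 kBq of the 177Lu-labelled test peptide at a total peptide dose of 50, 100, 250, 500 or 750 pmol/animal, with phosphoramidon coinjection. Tumour and organ uptake were measured at 1 hr pi; tumour slices were also examined by ex vivo autoradiography.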

PC-3 xenografts [5] = test: Influence of PA coinjection on biodistribution; assay type: in vivo, BALB/c nu/nu mice; conditions: 1 hr pi
PC-3 xenografts [6] = test: Biodistribution over time; assay type: in vivo, BALB/c nu/nu mice; conditions: 24 hr pi vs peak at 1 hr pi, 100 pmol
Method in brief: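 PC-3-xenografted BALB/c nu/nu mice received the 177Lu-labelled test peptide (80 kBq, 100 pmol/animal, 100 μl) with coinjected NEP inhibitor phosphoramidon. Animals were euthanized at 0.5, 1, 2, 4, 24, 48 and 90 hr pi, and tumour and organ activity uptake were measured.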

Structure (SMILES)	Estimated absorbed dose to the kidneys (PC-3 xenografts [1])	Estimated absorbed dose to the tumor (PC-3 xenografts [1])	Intact radiopeptide, 5 min pi (+ phosphoramidon) [2]	Intact radiopeptide, 5 min pi [2]	Median survival compared with controls (PC-3 xenografts [3]; 6 cycles iv every second day, n=11-12)	Tumor growth (PC-3 xenografts [3]; 6 cycles, 200 pmol/60 MBq, +PA)	Decrease of tumor uptake (PC-3 xenografts [4])	Increase of pancreatic uptake with PA (PC-3 xenografts [5]; 50 pmol, PA vs control)	Increase of tumor uptake with PA (PC-3 xenografts [5]; 50 pmol, PA vs control)	Amplification of tumor uptake with PA (PC-3 xenografts [5]; PA coinjection)	Decrease of tumor uptake (PC-3 xenografts [6])
CC(C)C[C@H](NC(=O)C[C@H](O)[C@H](CC(C)C)NC(=O)[C@H](Cc1c[nH]cn1)NC(=O)CNC(=O)[C@@H](NC(=O)[C@H](C)NC(=O)[C@H](Cc1c[nH]c2ccccc12)NC(=O)[C@H](CCC(N)=O)NC(=O)[C@@H](Cc1ccccc1)NC(=O)COCCOCCNC(=O)CCC(C(=O)O)N1CCN(CC(=O)O)CCN(CC(=O)O)CCN(CC(=O)O)CC1)C(C)C)C(N)=O (stereo partly drawn) [^177Lu-DOTAGA-PEG2-RM26, metal not drawn]	5 Gy	11 Gy	> 98%	70.7 ± 3.1%	significant prolongation of median survival	significant inhibition of tumor growth	threefold	threefold	1.6 fold	60%	fourfold
CC(C)C[C@H](NC(=O)C[C@H](O)[C@H](CC(C)C)NC(=O)[C@H](Cc1c[nH]cn1)NC(=O)CNC(=O)[C@@H](NC(=O)[C@H](C)NC(=O)[C@H](Cc1c[nH]c2ccccc12)NC(=O)[C@H](CCC(N)=O)NC(=O)[C@@H](Cc1ccccc1)NC(=O)COCCOCCNC(=O)CCC(C(=O)O)N1CCN(CC(=O)O)CCN(CC(=O)O)CC1)C(C)C)C(N)=O (stereo partly drawn) [^177Lu-NODAGA-PEG2-RM26, metal not drawn]			> 96%	64.0 ± 2.0%							
CC(C)C[C@H](NC(=O)C[C@H](O)[C@H](CC(C)C)NC(=O)[C@H](Cc1c[nH]cn1)NC(=O)CNC(=O)[C@@H](NC(=O)[C@H](C)NC(=O)[C@H](Cc1c[nH]c2ccccc12)NC(=O)[C@H](CCC(N)=O)NC(=O)[C@@H](Cc1ccccc1)NC(=O)COCCOCCNC(=O)CN1CCN(CC(=O)O)CCN(CC(=O)O)CCN(CC(=O)O)CC1)C(C)C)C(N)=O [^177Lu-DOTA-PEG2-RM26, metal not drawn]			> 96%	64.7 ± 4.6%							
